PubChem BioAssay AID504383 (The Scripps Research Institute Molecular Screening Center, 2011)
About 1,200 (48%) of roughly 2,500 compounds were called active.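 How the source made its calls: active means mean activation above the low control average plus 3 SD, as set in the primary screen (cut at about 12% in these data); inactive means the rest.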 So high a share suggests a set chosen from earlier hits. This is one part of the list.

These molecules were tested against Troponin I, cardiac muscle (Homo sapiens) + Troponin T, cardiac muscle (Homo sapiens) + Troponin C, slow skeletal and cardiac muscles (Homo sapiens) (UniProt P19429+P45379+P63316) (assay: cardiac RTF calcium sensitivity activators, confirmation, biochemical, IANBD-TnC fluorescence, triplicate (AID 504383;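 further: 0% = DMSO at 0.472 mM calcium and 100% = DMSO at 2.9 mM calcium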)). Conditions: IANBD-labeled cardiac RTF, Ca2+ sensitivity fluorescence; at 7.2 µM; active compounds read high; scaled from EC20 to saturating calcium; tested at EC20 calcium, 0.472 mM.
Procedure, shortened: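 Assay system: labelled regulated thin filament protein complex; schedule: 15 min compound incubation with filaments at 25 °C; benchmarks: low control EC20 calcium, high control EC100 calcium; reagent: Ca2+ 0.472 mM, EC20 level; doses: one dose, 7.2 µM nominal; evaluation: fluorescence gain scaled between EC20 and EC100 calcium controls; signal: filament fluorescence intensity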

activation, active:
N#C/C(=C/c1ccc(N2CCCCC2)o1)C(=O)Nc1ccc2ccccc2c1 171%
COc1ccc(N=C2NC(=O)S/C2=C\c2ccc(N(C)C)cc2)cc1 54.9%
CCOc1cccc2c1OC(c1cc(OC)c(OC)c(OC)c1)N1N=C(c3ccc(C)o3)CC21 (configuration not stated) 11.7%
CCCCC1OC23CCCCC2C(C#N)(C#N)C1(C#N)C(=N)O3 (configuration not stated) 13%
CC(C)OC(=O)CN1C(=O)S/C(=C/c2ccc(N3CCCCC3)o2)C1=O 13%
O=C(NCc1nnc(SCC(=O)N2CCCCCC2)o1)c1ccco1 28.5%
CCCCN=C1N/C(=C\c2ccco2)C(=O)N1c1ccccc1 370%
C[C@H]1CN([C@@H](C)CO)C(=O)Cc2cc(NC(=O)CCC(F)(F)F)ccc2O[C@H]1CN(C)S(C)(=O)=O 15.4%
CCOC(=O)c1[nH]cnc1C(=O)Nc1ccccn1 12.4%
CCCCCCCC(=O)Nc1ccc(S(=O)(=O)Nc2nccs2)cc1 39.1%
O=C(NC(=S)NCCN1CCOCC1)c1ccc(F)cc1 72.6%
CCOc1ccc(N=C2NC(=O)S/C2=C\c2ccc(N(C)C)cc2)cc1 5340%
C=CCNc1nnc(SCC(=O)N2CCCCC2)c2ccccc12 15.7%
O=C(CO/N=C/c1ccccc1OC(F)F)NCc1cccs1 70.3%
O=c1cc2c(c(-c3ccccc3)n1Cc1ccccc1)[C@H](CCO)NC2 16.1%
CCOc1ccc(S(=O)(=O)n2ccnc2)c2ccccc12 12.2%
Cc1ccc(NC(=O)COc2ccc(/C=N/NC(=O)CSCc3ccccc3)cc2)cc1 58.9%
O=C(NC1CCCCC1)c1ccccc1NC(=S)NC(=O)C1CCC1 24.5%
COc1ccccc1/C=C/C=C1\Oc2c(ccc(O)c2CN(C)C)C1=O 24.3%
COC(=O)C[n+]1cccc2ccccc21 212%
CC[n+]1ccc(/C=C/c2c[nH]c3ccccc23)cc1 167%
Cc1occc1C(=O)Nc1cccc([N+](=O)[O-])c1 30.8%
O=C(NC1CCCCC1)c1cc2nc3c(c(C(F)(F)F)n2n1)CCCC3 29.3%
CN(C)NC(=S)Nc1ccc(S(=O)(=O)N2CCCCC2)cc1 19.8%
COc1ccc(S(=O)(=O)N2CN(Cc3ccco3)c3nc4ccccc4nc32)cc1 127%
N#C/C(=C\c1ccc(N2CCCCC2)o1)C(N)=O 11.6%
Cc1ccc(NC(=O)CSc2nnc(-c3cccnc3)s2)cc1 678%
Cc1nc2c(C#N)cnn2c2c1CCN(Cc1ccccc1)N2C 389%
Cc1c(O)c2c3c(cccc3c1O)C(=O)N(c1ccccc1)C2=O 67.4%
CCn1c(C)c(CCC(=O)O)c(=O)n2nc(-c3ccccc3OC)cc12 11.7%
Cc1cccn2c(=O)c(/C=C3\SC(=S)N(CC(C)C)C3=O)c(NCCCOC(C)C)nc12 111%
CCOP(=O)(OCC)/C(=N/OC(=O)c1ccc(OC)cc1)C(N)=O 11.7%
COC(=O)C1CCN(C(=O)CN2C(=O)c3ccccc3S2(=O)=O)CC1 2170%
CC1(C)CC2(CCCN(C(=S)Nc3ccccc3)C2)CCO1 (configuration not stated) 17.2%
CCN(C(=O)CSc1nnc(COc2ccccc2F)n1N)c1c(N)n(Cc2ccccc2)c(=O)[nH]c1=O 1020%
COc1ccc(-n2c(O)c(/C=N/NS(=O)(=O)c3ccc(C)cc3)c3ccccc3c2=O)cc1OC 46%
O=C(N/N=C/c1c(O)ccc2ccccc12)c1cccc(C(F)(F)F)c1 164%
Cn1cc(/C=C2\SC(=S)N(NC(=O)c3ccccc3)C2=O)c2ccccc21 40.9%
CN1C(=O)/C(=C\C=C2/CCCN2C)N(C)C1=S 173%
CCn1c(=O)c(C(=O)CN2CCCc3ccccc32)c(N)n(Cc2ccccc2)c1=O 60%
CCOC(=O)/C(=C/C=C1\Sc2cc(OCC)c(OCC)cc2N1CC)C(C)=O 40%
CC(C)(C)c1cc(NC(=O)c2cccc(S(=O)(=O)N3CCOCC3)c2)no1 23.5%
Cn1cc(/C=C2\SC(=S)N(N3CCOCC3)C2=O)c2ccccc21 12.7%
CCN1CCN(Cc2c(O)ccc3c2O/C(=C\c2ccccc2)C3=O)CC1 17.9%
Fc1ccc(-c2[nH]ncc2CN(CC2CCC2)CC2CCCO2)c(F)c1 (configuration not stated) 46.1%
Cc1cc2nc3c(=O)n(C4CCCCC4)c(=O)[nH]c3nc2cc1N 17.8%
O=C(NCCc1ccc(F)cc1)c1cccc2c1C(=O)c1ccc(N3CCC(Cc4ccccc4)CC3)cc1S2(=O)=O 107%
COc1ccccc1CNc1cc(C)ccc1C 1250%
CC(C)(Cc1cccc(CC(C)(C)C(=O)O)c1)C(=O)O 12%

activation, inactive:
COc1ccc(/C=N/Nc2ncc(C(F)(F)F)cc2Cl)cc1OC -2.64%
c1ccc(-c2cnn3c(-c4ccccc4)c(-c4ccccc4)nc3n2)cc1 3.13%
O=C(NC1CCCCC1)c1cccc2c1C(=O)c1ccc(N3CCC(Cc4ccccc4)CC3)cc1S2(=O)=O 5.3%
CCOc1ccc(NC(=O)C2CC(=O)N=C(N)S2)cc1 (configuration not stated) 4.04%
COc1ccccc1C(=O)NN(C)C1=NS(=O)(=O)c2ccccc21 7.92%
O=C(COC(=O)C1CC2C=CC1C2)Nc1cccc(S(=O)(=O)N2CCCCCC2)c1 (configuration not stated) 5.75%
C/C(=N/NC(=O)c1ccncc1)c1cc2ccc(O)cc2oc1=O 4.52%
Cc1ncoc1C(=O)N1CCc2c([nH]c3ccccc23)C1C(C)(C)C (configuration not stated) 2.53%
O=C(C[n+]1cccc2ccccc21)c1ccccc1 10.7%
N#C/C(=C\c1ccc(N2CCOCC2)o1)C(=O)NCC1CCCO1 (configuration not stated) -0.28%
Clc1ccc(-n2cc(-c3ccc(Br)cc3)[n+]3c2CCCCC3)cc1 0.54%
O=C(c1ccc2c(=O)n3c(nc2c1)CCCCC3)N1CCN(c2cccc(Cl)c2)CC1 0.38%
OCCc1c[nH]c2ccccc12 6.66%
CCN=C(NC#N)SCc1c(F)cccc1Cl 11.4%
O=C(Nc1ccccc1C(=O)N/N=C/c1ccco1)c1ccc(F)cc1 10.3%
CCCCOc1ccc(C2OC34CCCCC3C(C#N)(C#N)C2(C#N)C(=N)O4)cc1 (configuration not stated) 6.95%
COc1cc(Cl)c(S(=O)(=O)NCc2ccccn2)cc1Cl 7.75%
Cn1c(/C(C#N)=C(\O)CN2CCN(Cc3ccccc3)CC2)nc2ccccc21 7.65%
CC(OC(=O)c1c2c(nc3ccccc13)/C(=C\c1ccc3c(c1)OCO3)CCC2)C(=O)Nc1ccc(S(N)(=O)=O)cc1 (configuration not stated) 3.14%
Cc1cc(C=O)c(C)n1-c1ccc(Oc2ccc([N+](=O)[O-])cn2)cc1 4.85%
CCN1/C(=C/C=C/c2oc3ccc(-c4ccccc4)cc3[n+]2CC)Oc2ccc(-c3ccccc3)cc21 6.07%
O=C(Nc1ccccc1)C1CC2CCCC(C1)C2=O (configuration not stated) 8.65%
CCOC(=O)COn1c(=O)c(-c2cc3ccccc3o2)[n+]([O-])c2ccccc21 2.03%
CC(C)(C)c1ccc(C(=O)N/C(=C\c2cccs2)C(=O)NCc2ccco2)cc1 9.9%
O=C(NCCN1CCOCC1)c1ccc(CS(=O)(=O)c2c(Cl)cccc2Cl)o1 7.99%
COc1ccc(N2CCN(S(=O)(=O)Cc3ccccc3)CC2)cc1 10.5%
CC(C)CN1CCC(C(=O)N2CCN(c3ccccc3F)CC2)CC1 4.79%
CC1CC(C)CN(C(=O)COC(=O)CCc2nc3ccccc3c(=O)[nH]2)C1 (configuration not stated) 8.84%
COC1=C/C(=C/c2c(N)n3cc(C)sc3nc2=O)C=CC1=O 4.28%
N#CC(C#N)=C1C=C2C=C(N3CCOCC3)CCC2CC1 (configuration not stated) -1.16%
Cc1cc(C)c(OCCOCCN2CCNCC2)c(C)c1 7.52%
O=C1/C(=C/c2c[nH]c3ccccc23)CCC/C1=C\c1c[nH]c2ccccc12 7.19%
Cc1ccc(C2C(C#N)=C(N)SC(N)=C2C#N)cc1 9.26%
CC(=O)c1ccc2noc(-c3ccc(C)cc3)c2c1 6.52%
O=C(c1ccccc1)N1C(=O)C(c2ccccc2)Oc2ccccc21 (configuration not stated) 1.2%
C/C(=N/NC(=O)CNC(=O)Cc1ccccc1)c1ccco1 5.62%
Cc1ccc(CNC(=O)c2cc(-c3ccccc3)nn2Cc2cc(C)no2)cc1 8.67%
O=C(Nc1cc2c(cc1Br)OCCCO2)c1cccnc1 2.74%
Cc1ccc(NC2OC(C(O)CO)C(O)C2O)cc1[N+](=O)[O-] (configuration not stated) 8.56%
Nc1nc(SCc2cccc(Br)c2)n[nH]1 9.18%
O=C(Nc1ccccc1F)C(=Cc1sc(N2CCOCC2)nc1-c1ccccc1)C(=O)Nc1ccccc1F -0.07%
CCN(CC)c1ccc(/C=C(/C#N)C(=O)NCc2ccccc2)o1 3.76%
C=CCNC(=S)NNC(=O)c1ccc(OCC(C)C)cc1 4.58%
Cc1c(C(=O)NCc2ccc3c(c2)cc(C)n3C)cccc1[N+](=O)[O-] 8.1%
O=C(NCCN1CCOCC1)c1ccccc1N1C(=O)[C@@H]2Cc3c([nH]c4ccccc34)C(c3ccc(F)cc3)N2C1=O (some centres not stated) 4.51%
CCCn1c(=N)n(CC(O)c2ccco2)c2ccccc21 (configuration not stated) 2.41%
CCN(CC)C1=CC2=CC(=C(C#N)C#N)CCC2CC1 (configuration not stated) 1.65%
COc1ccccc1C(=O)n1nc(-c2ccccc2)nc1N 4.84%
